# This is a sample that favours compounds with a hit; in the whole collection about 4.9% have one here.
# STAT1 act – STAT1 signaling activation. hit rate 2.6% among 200,000. activation (% of control), % at 5.5 µM. NIH 3T3 STAT1-luciferase reporter, IFN-gamma, luminescence; 100% = IFN-gamma alone, no compound;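 active means activation above the screen-wide mean activation plus 3 SD, cut at about 130% in these data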
# STAT3 act – increases IL-6 driven STAT3 reporter signal; U3A cells, IL-6 STAT3-luciferase reporter, luminescence; 100% = signal with IL-6 EC80 alone; activation (% of control), % at 5.6 µM; hit rate 0.91% among 190,000;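 active means activation above the screen-wide mean of compound activation plus 3 SD, cut at about 130% in these data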
#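 Test system: Human STAT1-deficient U3A cells with stable STAT3-luciferase reporter | Also added: Interleukin-6, 33 ng/mL | Timing: Compound pre-incubation 1 h before IL-6, then 6 h stimulation at 37 °C | Technique: Luciferase reporter luminescence | Read-out: Percent of IL-6-only median luminescence | Benchmarks: IL-6-only wells as 100% reference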
# STAT3 inh – reduces IL-6 driven STAT3 reporter signal. hit rate 0.89% among 190,000. AID 862. U3A cells, IL-6 STAT3-luciferase reporter, luminescence; host cell line lacks STAT1. inhibition, % at 5.5 µM;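 active means inhibition above the mean inhibition across all screened compounds plus 3 SD, cut at about 44% in these data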
# FLuc act counter – firefly luciferase counter-screen for stimulation assays | P08659 | ATPlite luciferase biochemical, luminescence, 10 min; 0 = ATP-free wells, 1 = DMSO control | activation factor at 10 µM | 200,000 tested, under 10 active | AID 1027;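 active means luciferase activation factor, scaled between plate controls, of at least 2 with compound at 10 µM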
# Target sequence (P08659 whole entry, looked up): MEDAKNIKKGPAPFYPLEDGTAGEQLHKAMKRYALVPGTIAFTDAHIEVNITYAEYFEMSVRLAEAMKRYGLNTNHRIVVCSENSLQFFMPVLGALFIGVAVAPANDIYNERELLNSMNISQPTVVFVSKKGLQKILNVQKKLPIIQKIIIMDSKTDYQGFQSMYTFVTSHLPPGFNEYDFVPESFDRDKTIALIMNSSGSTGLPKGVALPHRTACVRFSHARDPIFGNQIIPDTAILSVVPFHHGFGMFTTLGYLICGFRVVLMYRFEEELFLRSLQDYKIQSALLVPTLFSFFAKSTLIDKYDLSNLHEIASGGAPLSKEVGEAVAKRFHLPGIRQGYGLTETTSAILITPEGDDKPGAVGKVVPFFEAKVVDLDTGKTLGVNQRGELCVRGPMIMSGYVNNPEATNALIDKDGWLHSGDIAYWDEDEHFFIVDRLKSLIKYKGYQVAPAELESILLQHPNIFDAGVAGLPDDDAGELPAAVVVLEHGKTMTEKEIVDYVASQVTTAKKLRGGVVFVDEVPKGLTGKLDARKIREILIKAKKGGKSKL
#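 Assay system – cell-free luciferase reagent · Medium – PBS-based ATP solution · Dosing – test compounds dosed from 2 mM stocks in 100% DMSO · Timing – 10 min, room temperature · Technique – light output (luminescence) · Measure – luminescence gain marking luciferase activators · Controls – No-ATP low control, compound-free enzyme-plus-ATP high control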
# STAT1 blocker – STAT1 signaling inhibition. hit rate 0.35% among 200,000. NIH 3T3 STAT1-luciferase reporter, IFN-gamma, luminescence. inhibition, % at 5.5 µM;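 active means inhibition above a set limit, the mean inhibition across all tested compounds plus 3 SD, cut at about 34% in these data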
# FLuc inh counter – inhibits firefly luciferase, flagging false hits in luciferase inhibition screens; ATPLite firefly luciferase biochemical luminescence, 10 min; inhibition, % at 10 µM; hit rate 1.5% among 200,000;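 active means inhibition above about 50% when tested at 10 µM, limit read from the data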
# Hits are given with their value; n = inactive; x = no result given.
SMILES,STAT1 act,STAT3 act,STAT3 inh,FLuc act counter,STAT1 blocker,FLuc inh counter
COc1ccc(C(=O)Cc2cc(OC)c(OC)cc2C(=O)c2ccccc2F)cc1OC,n,n,n,n,n,n
COC(=O)C1C(=O)c2c([nH]c(C(=O)OCC3CCCO3)c2C)CC1C (stereo not drawn),n,n,n,n,n,53.5
Cc1ccc(C(=O)COC(=O)CCc2ccc(S(=O)(=O)N3CCCCC3)cc2)cc1,n,n,n,n,n,n
Cc1ccc(NC(=O)c2ccc(F)cc2)nc1,132.0,n,n,n,n,n
CCOC(=O)c1cc2ccc3ccccc3c2s1,151.4,202.8,n,n,n,n
Cc1ccc(C(=O)NCCCc2ccccc2)c(C)c1,136.0,n,n,n,n,n
CN(C)c1nc(Nc2ccc(Cl)cc2)nc(OCC#N)n1,n,135.5,n,n,n,n
CC(=O)COc1ccc2c3c(c(=O)oc2c1)CCCC3,n,n,n,n,n,n
O=C(c1cc(COc2ccc(F)cc2F)on1)N1CCSCC1,137.6,n,n,n,n,n
CCOC(=O)CC(=O)CSc1nc2c(cc1C#N)CCCCC2,141,n,n,n,n,n
O=C1/C(=C\Nc2ccc(OC(F)(F)F)cc2)CCN1c1ncccn1,131.1,n,n,n,n,n
Cc1cccnc1NC(=O)Nc1ccc(F)cc1,136.1,n,n,n,n,n
CN(C)c1oc(/C=C/c2ccccc2)nc1C#N,138,n,n,n,n,n
O=C(CSc1nc(C2CC2)nc2ccccc12)Nc1ccccc1N1CCOCC1,n,n,n,n,n,n
COc1coc(/C=C/C(=O)O)cc1=O,n,n,n,n,n,n
CCN1CCN(Cc2ccc(NC(=O)Nc3ccccc3Cl)cc2)CC1,n,n,n,n,n,66
COc1cc(C(=O)NNC(=O)c2ccc(NC(=O)C(C)(C)C)cc2)cc(OC)c1OC,n,n,n,n,n,n
N#Cc1cc2c(nc1SCc1ccncc1)CCC2,138,n,n,n,n,n
CCN(C(=O)C(C)Cl)c1ccccc1 (stereo not drawn),n,n,n,n,n,n
CCOc1ccccc1C(=O)Nc1nnc(SCC(=O)N2CCOCC2)s1,n,n,n,n,n,n
COc1ccc(C(=O)Nc2ccc(O)cc2C(=O)O)cc1,n,n,n,n,n,63
CCOc1cnc(-c2ccc(Cl)cc2)o1,139.6,n,n,n,n,n
Nc1nc(N)nc(-c2ccc(Cl)cc2)n1,n,n,n,n,n,n
C#CCSc1nnc(-c2ccc(O)cc2)o1,n,n,n,n,n,n
CN(C)S(=O)(=O)c1cccc(C(=O)NCCc2ccccc2)c1,134.1,n,n,n,n,n
SMILES,STAT1 act,STAT3 act,STAT3 inh,FLuc act counter,STAT1 blocker,FLuc inh counter
CCOC(=O)C(=O)c1c(-c2ccccc2)nc2ccccn12,n,n,n,n,n,n
Fc1cccc2sc(N3CCCCC3)nc12,n,n,n,n,n,n
O=C(CN1C(=O)S/C(=C/c2ccc(N3CCOCC3)cc2)C1=O)N1CCOCC1,n,n,n,n,n,76
CC12CCC(C/C1=N\N=C1\NC(=O)/C(=C\c3ccc(Cl)cc3)S1)C2(C)C (stereo not drawn),n,n,n,n,n,n
COCCOC(=O)c1[nH]c2c(c1C)C(=O)C(C(=O)OC)C(C)C2 (stereo not drawn),n,n,n,n,n,54.4
COc1ccc2oc3ccc(OC)cc3c(=O)c2c1,143.8,n,n,n,n,n
COc1ccc2nc3ccccc3nc2c1,143.7,n,n,n,n,n
CCOc1ccc(/C=C/C(=O)C(C(N)=O)=C2SCCS2)cc1,n,n,n,n,n,58
CCN(Cc1ccncc1)Cc1cn[nH]c1-c1cc(OC)c(OC)c(OC)c1,n,n,n,n,n,n
Cc1ccc(NC(=O)c2sc3nc(CCl)[nH]c(=O)c3c2C)c(C)c1,n,n,n,n,n,n
COc1ccc2nc(SCC(=O)N3CCCCC3)c(C#N)cc2c1,131,n,n,n,n,n
CCn1ccc(C(=O)Oc2ccc(C(C)C)cc2)n1,n,n,n,n,n,62
COc1ccccc1C(=O)O/N=C(\N)c1ccc(Cl)cc1,139.8,n,n,n,n,n
COc1ccccc1C1=NC(c2ccc(F)cc2)N=C1C (stereo not drawn),131,n,n,n,n,n
Cc1ccc2c(c1)sc[n+]2Cc1ccccc1,135.3,n,n,n,n,n
Cc1occc1-c1nc(-c2ccncc2)no1,n,n,n,n,n,n
Cc1cc(C(=O)CSc2nnnn2C)c(C)n1-c1cccc(F)c1,131,n,n,n,n,n
NS(=O)(=O)c1ccc(N/C=C\C(=O)c2ccncc2)cc1,n,n,n,n,n,n
Cc1ccc(S(=O)(=O)Nc2cccc3ncccc23)s1,187.3,n,n,n,n,n
CC1CC(C)(C)NC(=S)N1CCCC(=O)NCc1ccccc1 (stereo not drawn),n,n,n,n,n,n
CCOc1ccc(NC(=O)c2ccccc2OC)cc1,n,133.3,n,n,n,n
CCOc1ccc(NC(=O)c2ccccc2OCC(=O)c2ccccc2)cc1,n,n,n,n,n,60.9
O=c1c2ccccc2nc2c3ccccc3c(Cl)nn12,n,n,n,n,n,n
COc1ccccc1NC(=O)c1c(Nc2ccccc2C)sc(C(=O)Nc2cccc(Cl)c2)c1N,n,n,n,n,n,n
COc1cc(OC)cc(-c2nc3cc(C)ccc3o2)c1,157.7,171.0,n,n,n,n
SMILES,STAT1 act,STAT3 act,STAT3 inh,FLuc act counter,STAT1 blocker,FLuc inh counter
Cc1ccccc1NS(=O)(=O)c1cc(C(=O)Nc2cccc(N(C)S(C)(=O)=O)c2)ccc1C,n,n,n,n,n,n
CCc1nc(OCc2ccco2)c2sc3nc4c(cc3c2n1)COC(C)(C)C4,n,n,n,n,n,n
COc1ccc(-c2nc3ccc(N4CCN(C)CC4)cc3c(=O)[nH]2)cc1,130,n,n,n,n,n
CCN(CC)c1ccc(/C=N/NC(=O)c2c[nH]c3ccccc23)cc1,n,n,n,n,n,n
Cn1nc(-c2ccccc2)c(CN2CCN(c3ncccn3)CC2)c1Cl,n,n,n,n,n,n
COc1cc(-c2nc(-c3cccnc3)no2)cc(OC)c1OC,n,n,n,n,n,n
CCc1ccc(S(=O)(=O)/N=C2/C=C(Sc3ncn[nH]3)C(=O)c3ccccc32)cc1,n,139.1,n,n,n,n
Cc1ccc(NC(=O)Nc2cccs2)cc1,n,n,n,n,n,64
O=C(O)CCN1C(=O)c2ccc(NC(=O)Cc3ccc(Cl)cc3)cc2C1=O,n,n,n,n,n,n
CCOC(=O)CSc1nnc(-c2ccc(Cl)cc2Cl)o1,n,n,n,n,n,56
